According to ChEMBL document CHEMBL1955838, “Asymmetric synthesis and evaluation of a hydroxyphenylamide voltage-gated sodium channel blocker in human prostate cancer xenografts” (Bioorg Med Chem, 2012):
The source made the active and inactive calls. No cut-off for these calls is given here.

Experiments:
[1] = molecular target: T1, hERG (KCNH2) (Homo sapiens, UniProt Q12809); test: Displacement of [35S]MK-0499 from human ERG at 1 uM after >90 mins by scintillation counting; details: probe [35S]MK-0499
How it was run: (§1)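 Binding to membranes from HEK-293 cells stably expressing hERG, with 0.05 nM [35S]MK-499 in NaCl/KCl/HEPES buffer pH 7.4 with Mg2+ and Ca2+, 25 °C for >90 min. Filtered on BSA-presoaked GF/C plates, then scintillation counted. Five-point half-log titration, 0.3–30 μM. Percent inhibition relative to no-competitor control and 1 μM unlabeled MK-499; triplicate.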

[2] = molecular target: Sodium channel protein type 2 subunit alpha (Homo sapiens) (UniProt Q99250); test: Inhibition of human voltage-gated sodium channel 1.2-mediated current expressed in HEK293 cells at -60 to +10 mV holding poteinitial at 1 uM after 5 mins by patch clamp electrophysiology; assay type: cell-based
How it was run: (§2)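 Whole-cell patch clamp at 20–22 °C. Pipette solution CsCl/BAPTA/MgATP, pH 7.4; bath NaCl 130 mM, pH 7.4. ≥75% series resistance compensation; cells held at −100 mV for 5 min. Currents evoked by 25 ms steps from −60 to +10 mV every 15 s. Compound from 100 mM DMSO stock, perfused 5 min, then washout. Tonic block taken as peak current with drug versus drug-free.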

[3] = molecular target: T1, hERG (KCNH2); test: Displacement of [35S]MK-0499 from human ERG at 0.3 uM after >90 mins by scintillation counting; details: probe [35S]MK-0499; how it was run: as §1
[4] = molecular target: Sodium channel protein type 9 subunit alpha (Homo sapiens, UniProt Q15858); test: Inhibition of human voltage-gated sodium channel 1.7 expressed in HEK293 cells assessed as changes in membranre potential after 45 mins by FRET analysis
[5] = tested on: CWR22R; test: (§3) Cytotoxicity against human CWR22Rv1 cells assessed as cell death at 25 uM after 24 hrs by propidium iodide staining-based FACS analysis; assay type: functional
How it was run: (§4)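 CWR22Rv1 cells seeded at 300,000/well in RPMI 1640 with 10% FBS, 2.5 mM L-glutamine and penicillin-streptomycin at 37 °C, 5% CO2, then switched to serum-free RPMI overnight. Compounds from DMSO stock diluted in serum-free RPMI, applied in triplicate. After treatment, cells trypsinized, fixed in 70% ethanol, RNase-treated (5 μg/mL), stained with propidium iodide (50 μg/mL), DNA content read by flow cytometry.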

[6] = molecular target: Sodium channel protein type 2 subunit alpha (Homo sapiens) (UniProt Q99250); test: Reversible inhibition of human voltage-gated sodium channel 1.2-mediated current expressed in HEK293 cells at -60 to +10 mV holding poteinitial at 1 to 10 uM after 5 mins measured after drug washout by patch clamp electrophysiology; assay type: cell-based; how it was run: as §2
[7] = molecular target: T1, hERG (KCNH2); test: Displacement of [35S]MK-0499 from human ERG at 10 uM after >90 mins by scintillation counting; details: probe [35S]MK-0499; how it was run: as §1
[8] = molecular target: T1, hERG (KCNH2); test: Displacement of [35S]MK-0499 from human ERG at 30 uM after >90 mins by scintillation counting; details: probe [35S]MK-0499; how it was run: as §1
[9] = molecular target: Sodium channel protein type 2 subunit alpha (Homo sapiens) (UniProt Q99250); test: Inhibition of human voltage-gated sodium channel 1.2-mediated current expressed in HEK293 cells at -60 to +10 mV holding poteinitial at 10 uM after 5 mins by patch clamp electrophysiology; assay type: cell-based; how it was run: as §2
[10] = Cytotoxicity against human CWR22Rv1 cells assessed as cell death at 25 uM after 72 hrs by propidium iodide staining-based FACS analysis; assay type: functional, CWR22R; how it was run: as §4
[11] = molecular target: T1, hERG (KCNH2); test: Displacement of [35S]MK-0499 from human ERG at 3 uM after >90 mins by scintillation counting; details: probe [35S]MK-0499; how it was run: as §1
[12] = tested on: PC-3; test: Antitumor activity against human PC3 cells xenografted in athymic BALB/c nude mouse assessed as reduction in tumor volume at 10 mg/kg, ip qd administered every other day for 24 days; assay type: functional; set-up: scale not given: the % may be the effect or the level left; details: route intraperitoneal
How it was run: (§5)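 Male athymic nude mice (18–22 g) given 3 × 10^6 PC3 cells subcutaneously in right axillary region; randomized one week later into four groups of 6. Compound from DMSO stock diluted in PEG 400/PBS (1:1), given ip once every other day; vehicle control group. Tumor size by caliper, volume = length × width × height/2. One-way ANOVA or ANOVA on ranks with Tukey/Dunn post hoc; mean ± S.E.M.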

[13] = tested on: PC-3; test: Antitumor activity against human PC3 cells xenografted in athymic BALB/c nude mouse assessed as reduction in tumor volume at 10 mg/kg, ip qd administered every other day for 24 days measured on day 15; assay type: functional, organism-based; set-up: dose 10 mg/kg; how it was run: as §5
[14] = as §3; assay type: functional, CWR22R; how it was run: as §4

T1 sequence (Q12809 whole entry): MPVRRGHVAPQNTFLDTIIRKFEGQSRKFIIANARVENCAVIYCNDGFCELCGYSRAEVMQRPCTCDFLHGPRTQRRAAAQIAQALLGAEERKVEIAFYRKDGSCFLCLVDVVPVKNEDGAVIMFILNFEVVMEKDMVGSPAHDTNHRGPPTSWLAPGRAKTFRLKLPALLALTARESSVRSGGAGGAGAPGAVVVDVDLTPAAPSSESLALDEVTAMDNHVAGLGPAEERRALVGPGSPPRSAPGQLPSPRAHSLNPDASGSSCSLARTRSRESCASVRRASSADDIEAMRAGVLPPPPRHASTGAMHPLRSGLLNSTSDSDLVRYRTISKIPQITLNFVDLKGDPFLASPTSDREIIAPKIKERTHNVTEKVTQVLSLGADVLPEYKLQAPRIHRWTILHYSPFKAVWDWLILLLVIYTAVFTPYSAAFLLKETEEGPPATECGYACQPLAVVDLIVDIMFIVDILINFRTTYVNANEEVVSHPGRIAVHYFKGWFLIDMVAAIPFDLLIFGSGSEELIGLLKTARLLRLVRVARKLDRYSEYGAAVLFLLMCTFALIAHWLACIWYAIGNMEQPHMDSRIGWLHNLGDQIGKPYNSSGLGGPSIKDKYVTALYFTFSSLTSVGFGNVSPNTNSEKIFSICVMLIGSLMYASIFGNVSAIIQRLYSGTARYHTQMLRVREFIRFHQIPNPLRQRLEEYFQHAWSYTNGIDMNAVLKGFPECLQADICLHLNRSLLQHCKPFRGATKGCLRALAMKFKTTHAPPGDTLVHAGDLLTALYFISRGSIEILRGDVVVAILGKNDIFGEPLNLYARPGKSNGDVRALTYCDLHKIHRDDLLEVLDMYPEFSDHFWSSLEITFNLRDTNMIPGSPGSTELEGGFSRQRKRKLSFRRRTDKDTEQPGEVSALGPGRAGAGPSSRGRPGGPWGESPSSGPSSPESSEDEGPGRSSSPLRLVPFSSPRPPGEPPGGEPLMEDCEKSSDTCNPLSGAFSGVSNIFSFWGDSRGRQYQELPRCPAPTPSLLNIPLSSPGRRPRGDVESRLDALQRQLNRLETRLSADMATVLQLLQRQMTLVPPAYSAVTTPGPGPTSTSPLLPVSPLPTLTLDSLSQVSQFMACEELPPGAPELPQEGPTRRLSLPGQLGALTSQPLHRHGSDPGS
Sodium channel protein type 2 subunit alpha (Homo sapiens), sequence (Q99250 whole entry, looked up, the tested form may be a part): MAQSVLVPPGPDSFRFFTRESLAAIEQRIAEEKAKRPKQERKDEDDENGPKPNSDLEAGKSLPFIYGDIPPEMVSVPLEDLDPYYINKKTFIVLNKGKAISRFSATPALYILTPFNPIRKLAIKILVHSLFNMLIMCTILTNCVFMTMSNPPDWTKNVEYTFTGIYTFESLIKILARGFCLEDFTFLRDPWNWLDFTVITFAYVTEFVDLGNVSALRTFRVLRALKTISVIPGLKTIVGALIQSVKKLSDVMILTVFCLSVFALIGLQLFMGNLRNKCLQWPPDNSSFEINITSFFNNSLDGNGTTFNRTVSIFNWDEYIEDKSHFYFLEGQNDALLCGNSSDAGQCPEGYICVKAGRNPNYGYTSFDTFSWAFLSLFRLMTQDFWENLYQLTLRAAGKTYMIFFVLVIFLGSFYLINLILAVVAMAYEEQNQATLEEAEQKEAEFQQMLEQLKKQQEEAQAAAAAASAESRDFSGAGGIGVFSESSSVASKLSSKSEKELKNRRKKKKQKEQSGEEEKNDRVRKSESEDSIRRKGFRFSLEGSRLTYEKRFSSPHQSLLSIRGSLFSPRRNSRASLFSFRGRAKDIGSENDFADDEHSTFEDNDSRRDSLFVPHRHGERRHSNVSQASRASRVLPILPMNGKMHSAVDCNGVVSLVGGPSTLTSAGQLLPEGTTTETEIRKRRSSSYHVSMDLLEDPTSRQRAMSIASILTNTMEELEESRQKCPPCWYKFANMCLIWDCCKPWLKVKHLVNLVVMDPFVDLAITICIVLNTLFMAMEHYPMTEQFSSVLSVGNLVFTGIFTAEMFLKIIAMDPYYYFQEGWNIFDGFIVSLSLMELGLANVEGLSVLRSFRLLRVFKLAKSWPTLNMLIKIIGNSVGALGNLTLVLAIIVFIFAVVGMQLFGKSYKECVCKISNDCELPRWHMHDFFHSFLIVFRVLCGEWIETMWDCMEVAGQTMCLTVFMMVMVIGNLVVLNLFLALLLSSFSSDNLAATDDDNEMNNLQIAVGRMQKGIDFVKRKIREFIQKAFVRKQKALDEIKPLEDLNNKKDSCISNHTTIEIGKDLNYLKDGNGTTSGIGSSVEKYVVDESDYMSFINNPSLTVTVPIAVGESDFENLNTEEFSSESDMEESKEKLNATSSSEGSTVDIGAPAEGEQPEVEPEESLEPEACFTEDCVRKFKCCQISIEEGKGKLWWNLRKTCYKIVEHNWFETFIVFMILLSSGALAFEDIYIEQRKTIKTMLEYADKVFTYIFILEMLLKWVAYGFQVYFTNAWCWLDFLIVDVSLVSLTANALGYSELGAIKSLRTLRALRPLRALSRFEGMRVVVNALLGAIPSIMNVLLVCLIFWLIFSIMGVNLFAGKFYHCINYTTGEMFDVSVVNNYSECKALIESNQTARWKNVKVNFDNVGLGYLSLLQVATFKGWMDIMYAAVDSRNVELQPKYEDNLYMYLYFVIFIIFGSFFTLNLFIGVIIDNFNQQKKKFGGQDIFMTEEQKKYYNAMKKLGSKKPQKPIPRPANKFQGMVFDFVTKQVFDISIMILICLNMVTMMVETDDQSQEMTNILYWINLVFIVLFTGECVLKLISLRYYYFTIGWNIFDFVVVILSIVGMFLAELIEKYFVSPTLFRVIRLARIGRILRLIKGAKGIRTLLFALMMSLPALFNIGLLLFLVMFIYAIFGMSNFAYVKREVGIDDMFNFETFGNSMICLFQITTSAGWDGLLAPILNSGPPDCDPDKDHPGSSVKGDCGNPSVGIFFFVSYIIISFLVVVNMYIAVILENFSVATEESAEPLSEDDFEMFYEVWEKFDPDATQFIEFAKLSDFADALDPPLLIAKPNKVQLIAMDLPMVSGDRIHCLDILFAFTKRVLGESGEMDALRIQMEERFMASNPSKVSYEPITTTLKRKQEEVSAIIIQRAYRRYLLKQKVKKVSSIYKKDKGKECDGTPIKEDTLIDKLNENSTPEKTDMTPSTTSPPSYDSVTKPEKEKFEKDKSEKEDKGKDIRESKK
Sodium channel protein type 9 subunit alpha, sequence (Q15858 whole entry): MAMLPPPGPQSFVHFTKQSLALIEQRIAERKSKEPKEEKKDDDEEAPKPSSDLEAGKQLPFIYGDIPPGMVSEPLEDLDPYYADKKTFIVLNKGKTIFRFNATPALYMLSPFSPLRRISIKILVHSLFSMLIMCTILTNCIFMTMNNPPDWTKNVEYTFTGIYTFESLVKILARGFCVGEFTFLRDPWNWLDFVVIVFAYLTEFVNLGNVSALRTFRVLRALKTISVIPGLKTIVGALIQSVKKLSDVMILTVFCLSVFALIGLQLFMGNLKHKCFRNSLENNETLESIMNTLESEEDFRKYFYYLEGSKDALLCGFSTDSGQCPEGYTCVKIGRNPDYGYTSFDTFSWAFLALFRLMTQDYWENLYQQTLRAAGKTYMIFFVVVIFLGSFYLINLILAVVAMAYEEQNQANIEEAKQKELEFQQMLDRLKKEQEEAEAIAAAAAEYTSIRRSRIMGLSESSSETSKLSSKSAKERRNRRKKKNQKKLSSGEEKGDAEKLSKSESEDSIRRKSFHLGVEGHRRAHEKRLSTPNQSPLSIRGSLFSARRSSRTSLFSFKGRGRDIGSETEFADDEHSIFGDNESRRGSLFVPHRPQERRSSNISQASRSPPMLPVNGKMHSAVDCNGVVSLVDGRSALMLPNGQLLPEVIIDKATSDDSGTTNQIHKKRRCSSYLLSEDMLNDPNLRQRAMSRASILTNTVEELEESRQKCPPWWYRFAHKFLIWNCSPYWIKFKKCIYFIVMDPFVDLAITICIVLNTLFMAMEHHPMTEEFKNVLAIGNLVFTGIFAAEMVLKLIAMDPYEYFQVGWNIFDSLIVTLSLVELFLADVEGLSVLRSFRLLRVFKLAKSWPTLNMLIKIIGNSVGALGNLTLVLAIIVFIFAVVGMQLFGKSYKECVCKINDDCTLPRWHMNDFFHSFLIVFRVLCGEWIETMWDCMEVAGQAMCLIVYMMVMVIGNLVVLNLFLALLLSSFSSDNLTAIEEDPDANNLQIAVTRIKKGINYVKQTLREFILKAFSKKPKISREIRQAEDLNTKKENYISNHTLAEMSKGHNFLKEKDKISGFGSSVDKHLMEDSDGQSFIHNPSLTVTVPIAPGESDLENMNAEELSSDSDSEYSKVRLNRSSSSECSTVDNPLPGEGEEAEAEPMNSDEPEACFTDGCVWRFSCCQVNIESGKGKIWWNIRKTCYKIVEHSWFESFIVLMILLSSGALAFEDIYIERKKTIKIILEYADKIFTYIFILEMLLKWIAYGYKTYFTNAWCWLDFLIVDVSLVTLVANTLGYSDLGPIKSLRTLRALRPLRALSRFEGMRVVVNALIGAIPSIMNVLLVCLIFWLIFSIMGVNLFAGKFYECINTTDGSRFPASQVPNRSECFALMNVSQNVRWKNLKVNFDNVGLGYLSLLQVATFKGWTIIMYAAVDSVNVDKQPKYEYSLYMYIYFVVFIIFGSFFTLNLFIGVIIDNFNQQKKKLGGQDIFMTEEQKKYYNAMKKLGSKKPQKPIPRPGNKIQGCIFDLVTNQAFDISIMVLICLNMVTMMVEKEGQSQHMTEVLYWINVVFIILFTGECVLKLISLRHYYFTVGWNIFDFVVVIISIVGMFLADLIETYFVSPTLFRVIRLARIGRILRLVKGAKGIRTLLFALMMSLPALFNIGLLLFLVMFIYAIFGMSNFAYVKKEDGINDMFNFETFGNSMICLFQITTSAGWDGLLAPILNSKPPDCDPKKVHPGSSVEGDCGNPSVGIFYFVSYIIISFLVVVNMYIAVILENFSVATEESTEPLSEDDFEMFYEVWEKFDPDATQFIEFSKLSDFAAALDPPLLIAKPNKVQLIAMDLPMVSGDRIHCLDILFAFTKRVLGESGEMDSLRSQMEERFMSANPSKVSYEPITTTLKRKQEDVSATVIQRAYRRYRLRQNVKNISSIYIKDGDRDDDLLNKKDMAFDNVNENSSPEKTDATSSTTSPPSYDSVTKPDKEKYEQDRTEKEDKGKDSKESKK

In the case of CCCCCCCC(O)(C(N)=O)c1cccc(Cl)c1 (racemic), the inhibition at […], 1 µM [1] is reported as 17%, the inhibition [2] is reported as 31.9% and the inhibition at […], 0.3 µM [3] is reported as 15%. The IC50 [4] was 1.81 µM, the Activity [5] was “Active” and the inhibition [6] was “Active”. For the same molecule, the inhibition at […], 10 µM [7] was 51%, the inhibition at […], 30 µM [8] was 78% and the inhibition [9] was 87%. The Activity [10] was 25%, the inhibition at […], 3 µM [11] was 15% and the Activity [12] was 62%. The Activity [13] was “Active”.
For CCCCCCC[C@](O)(C(N)=O)c1cccc(Cl)c1, the inhibition [2] was 67.4%, the Activity [14] was 25% and the inhibition [6] was “Active”. For the same molecule, the inhibition [9] was 94.3%, the Activity [10] was 60% and the Activity [12] was 62%. The Activity [13] was “Active”.
With CCCCCCC[C@@](O)(C(N)=O)c1cccc(Cl)c1 the inhibition [2] was 34.9%, the Activity [5] was “Active” and the inhibition [6] was “Active”. The inhibition [9] was 91.5%, the Activity [10] was 40% and the Activity [12] was 62%. For the same molecule, the Activity [13] was “Active”.
